Substitutions are numbered along the chain they refer to. “Also recorded” adds a separate entry of the source.
Experiments:
[1] = system: E. coli BL21(DE3)pLysS cells carrying recombinant pET-25b(+) vector with different npmA variants; assay: Kanamycin MIC dilution assay in cells carrying npmA variants; type: cell-based, Escherichia coli
Summary of the method: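 BL21(DE3)pLysS cells with pET-25b(+) npmA variants were grown overnight, diluted 100-fold in LB with ampicillin (100 mg/l) and chloramphenicol (34 mg/l), and grown to OD600 1. Cells were inoculated into the same medium with kanamycin at 0.5–1024 mg/l in twofold steps and incubated 18 h at 37°C. MIC was the lowest kanamycin concentration preventing visible growth.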

NpmA E88A = molecular target: T1, NpmA E88A (Escherichia coli, UniProt A8C927, E88A); assay: ITC titration of NpmA E88A variant with cofactor; type: binding; details: 20°C
T1 sequence (A8C927 1-219 E88A): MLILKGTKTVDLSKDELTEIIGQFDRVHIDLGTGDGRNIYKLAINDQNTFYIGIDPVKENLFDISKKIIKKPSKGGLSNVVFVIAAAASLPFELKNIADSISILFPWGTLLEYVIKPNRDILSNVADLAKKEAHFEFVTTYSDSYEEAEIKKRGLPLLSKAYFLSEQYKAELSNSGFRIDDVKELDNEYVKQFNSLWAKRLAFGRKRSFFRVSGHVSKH

NpmA D30A = molecular target: T2, NpmA D30A (Escherichia coli, UniProt A8C927, D30A); assay: ITC titration of NpmA D30A variant with cofactor; type: binding; details: 20°C
T2 sequence (A8C927 1-219 D30A): T1 sequence (A8C927 1-219 E88A) with D30A, A88E

NpmA D55A = molecular target: T3, NpmA D55A (Escherichia coli, UniProt A8C927, D55A); assay: ITC titration of NpmA D55A variant with cofactor; type: binding; details: 20°C
T3 sequence (A8C927 1-219 D55A): T1 sequence (A8C927 1-219 E88A) with D55A, A88E

NpmA (wild-type) = molecular target: T4, NpmA (wild-type) (Escherichia coli, UniProt A8C927); assay: ITC titration of wild-type NpmA with cofactor; type: binding
T4 sequence (A8C927 1-219): T1 sequence (A8C927 1-219 E88A) with A88E

NpmA S195A = molecular target: T5, NpmA S195A (Escherichia coli, UniProt A8C927, S195A); assay: ITC titration of NpmA S195A variant with cofactor; type: binding; details: 20°C
T5 sequence (A8C927 1-219 S195A): T1 sequence (A8C927 1-219 E88A) with A88E, S195A

NC[C@H]1O[C@H](O[C@H]2[C@H](O)[C@@H](O[C@H]3O[C@H](CO)[C@@H](O)[C@H](N)[C@H]3O)[C@H](N)C[C@@H]2N)[C@H](O)[C@@H](O)[C@@H]1O [Kanamycin, kanamycin]
Kanamycin MIC ([1]; Negative control (empty vector), 18 h at 37°C): 4 to 8 µg/mL
Kanamycin MIC ([1]; cells expressing NpmA D30A): 8 µg/mL
Kanamycin MIC ([1]; cells expressing NpmA D55A): 512 µg/mL
kanamycin MIC compared to the wt NpmA ([1]; cells expressing NpmA D55A): 50%
Kanamycin MIC ([1]; cells expressing NpmA E88A): 1024 µg/mL
Kanamycin MIC ([1]; cells expressing NpmA F177A): 1024 µg/mL
Kanamycin MIC ([1]; cells expressing NpmA K199A): 1024 µg/mL
Kanamycin MIC ([1]; cells expressing NpmA P106A): 1024 µg/mL
Kanamycin MIC ([1]; cells expressing NpmA R200A): 1024 µg/mL
Kanamycin MIC ([1]; cells expressing NpmA R205A): 1024 µg/mL
Kanamycin MIC ([1]; cells expressing NpmA S195A): 1024 µg/mL
Kanamycin MIC ([1]; cells expressing NpmA T109A): 1024 µg/mL
Kanamycin MIC ([1]; cells expressing NpmA W107A): 8 µg/mL
Kanamycin MIC ([1]; cells expressing NpmA W197A): 8 µg/mL
Kanamycin MIC ([1]; cells expressing NpmA-wt): 1024 µg/mL

C[S+](CC[C@H](N)C(=O)[O-])C[C@H]1O[C@@H](n2cnc3c(N)ncnc32)[C@H](O)[C@@H]1O (stereo partly shown) [AdoMet, S-adenosylmethionine]
Kd for AdoMet (NpmA E88A): completely lost their ability to interact; also recorded: No binding
Kd for AdoMet (NpmA D30A): completely lost their ability to interact; also recorded: No binding
Kd for AdoMet (NpmA D55A): completely lost their ability to interact; also recorded: No binding
N (ITC single site fit) for AdoMet (NpmA (wild-type)): 1.1
Kd (NpmA (wild-type); Kd for AdoMet, ITC, 20°C, no 30S subunit): 18 µM
Kd for AdoMet (NpmA S195A): complete loss of AdoMet binding; also recorded: No binding

Nc1ncnc2c1ncn2[C@@H]1O[C@H](CSCC[C@H](N)C(=O)O)[C@@H](O)[C@H]1O [AdoHcy, S-adenosylhomocysteine]
Kd for AdoHcy (NpmA E88A): completely lost their ability to interact; also recorded: No binding
Kd for AdoHcy (NpmA D30A): completely lost their ability to interact; also recorded: No binding
Kd for AdoHcy (NpmA D55A): completely lost their ability to interact; also recorded: No binding
N (ITC single site fit) for AdoHcy (NpmA (wild-type)): 1.0

Reference: PMC3061052 (Nucleic Acids Research, 2010)
